Results published in ChEMBL document CHEMBL4229382, “Phenylthiazoles with tert-Butyl side chain: Metabolically stable with anti-biofilm activity” (Eur J Med Chem, 2018).
≈ marks a conversion by molar mass, not a printed value. Calls of active or inactive are those of the source. The calls are words filed in the database; no cut-off is given here.

Key:
[1] = test system: Staphylococcus epidermidis; assay: Antibacterial activity against methicillin-resistant Staphylococcus epidermidis NRS101 after 18 hrs by broth microdilution assay; format: functional; settings: NRS101, 18 h
How it was run: (§1)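 Broth microdilution: inoculum from 0.5 McFarland suspension diluted to about 5 × 10^5 CFU/mL. Media were cation-adjusted Mueller-Hinton broth for staphylococci, brain heart infusion for E. faecium, and tryptone soya broth for E. faecalis, S. pneumoniae and L. monocytogenes.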

Staphylococcus aureus [2] = assay: Antibacterial activity against methicillin-resistant Staphylococcus aureus 2658 RCMB after 18 hrs by broth microdilution assay; format: functional; how it was run: as §1
Enterococcus faecalis [3] = assay: Antibacterial activity against vancomycin-resistant Enterococcus faecalis ATCC 51299 after 18 hrs by broth microdilution assay; format: functional; settings: ATCC 51299, 18 h; how it was run: as §1
Staphylococcus aureus [4] = assay: Antibacterial activity against methicillin-sensitive Staphylococcus aureus ATCC 6538 after 18 hrs by broth microdilution assay; format: functional; settings: ATCC 6538, 18 h; how it was run: as §1
Staphylococcus aureus [5] = assay: Antibacterial activity against methicillin-sensitive Staphylococcus aureus NRS107 after 18 hrs by broth microdilution assay; format: functional; settings: NRS107, 18 h; how it was run: as §1
Staphylococcus aureus [6] = assay: Antibacterial activity against methicillin-resistant Staphylococcus aureus NRS119 after 18 hrs by broth microdilution assay; format: functional; settings: NRS119, 18 h; how it was run: as §1
Staphylococcus aureus [7] = assay: Antibacterial activity against methicillin-resistant Staphylococcus aureus NRS123 USA400 after 18 hrs by broth microdilution assay; format: functional; settings: NRS123 USA400, 18 h; how it was run: as §1
Staphylococcus aureus [8] = assay: Antibacterial activity against methicillin-resistant Staphylococcus aureus NRS384 USA300 after 18 hrs by broth microdilution assay; format: functional; settings: NRS384 USA300, 18 h; how it was run: as §1
Staphylococcus aureus [9] = assay: Antibacterial activity against methicillin-resistant Staphylococcus aureus NRS385 after 18 hrs by broth microdilution assay; format: functional; settings: NRS385, 18 h; how it was run: as §1
Staphylococcus aureus [10] = assay: Antibacterial activity against methicillin-resistant Staphylococcus aureus NRS386 after 18 hrs by broth microdilution assay; format: functional; settings: NRS386, 18 h; how it was run: as §1
Staphylococcus aureus [11] = assay: Antibacterial activity against vancomycin-resistant Staphylococcus aureus VRS10 after 18 hrs by broth microdilution assay; format: functional; settings: VRS10, 18 h; how it was run: as §1
Staphylococcus aureus [12] = assay: Antibacterial activity against vancomycin-resistant Staphylococcus aureus VRS12 after 18 hrs by broth microdilution assay; format: functional; settings: VRS12, 18 h; how it was run: as §1
Enterococcus faecium [13] = assay: Antibacterial activity against vancomycin-resistant Enterococcus faecium ATCC 700221 after 18 hrs by broth microdilution assay; format: functional; settings: ATCC 700221, 18 h; how it was run: as §1
Listeria monocytogenes [14] = assay: Antibacterial activity against Listeria monocytogenes ATCC 19111 after 18 hrs by broth microdilution assay; format: functional; settings: ATCC 19111, 18 h
Streptococcus pneumoniae [15] = assay: Antibacterial activity against cephalosporin-resistant Streptococcus pneumoniae ATCC 51916 after 18 hrs by broth microdilution assay; format: functional; settings: ATCC 51916, 18 h; how it was run: as §1
Streptococcus pneumoniae [16] = assay: Antibacterial activity against methicillin-resistant Streptococcus pneumoniae ATCC 700677 after 18 hrs by broth microdilution assay; format: functional; settings: ATCC 700677, 18 h; how it was run: as §1
Staphylococcus aureus [17] = assay: Antibacterial activity against methicillin-resistant Staphylococcus aureus NRS123 USA400 assessed as reduction in bacterial burden measured over 24 hrs by time kill assay; format: functional
How it was run: (§2)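 Samples taken at 0, 2, 4, 6, 8, 12 and 24 h were serially diluted in PBS, plated on TSA and incubated ≥18 h for viable CFU/mL. DMSO was the negative control; two independent experiments.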

Listeria monocytogenes [18] = assay: Selectivity ratio of MBC to MIC for Listeria monocytogenes ATCC 19111; format: functional
Caco-2 = assay: Cytotoxicity against human Caco2 cells at 32 ug/ml after 2 hrs by MTS assay; format: cell-based; settings: caco-2, 2 h
How it was run: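 Caco-2 cells grown in DMEM with 20% FBS, non-essential amino acids and penicillin-streptomycin, 37 °C, 5% CO2; exposed in triplicate to compounds (16, 32, 64 µg/mL) for 2 h; MTS added, 4 h further incubation, OD490 read; viability as percent of DMSO-treated controls; two independent experiments.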

Staphylococcus aureus [19] = assay: Bactericidal activity against methicillin-sensitive Staphylococcus aureus ATCC 6538 incubated fo 18 hrs followed by re-plating on tryptic soy agar plates at 37 degC for 18 hrs by broth microdilution assay; format: functional; settings: ATCC 6538, 18 h
Staphylococcus aureus [20] = assay: Bactericidal activity against methicillin-sensitive Staphylococcus aureus NRS107 incubated fo 18 hrs followed by re-plating on tryptic soy agar plates at 37 degC for 18 hrs by broth microdilution assay; format: functional; settings: NRS107, 18 h
Staphylococcus aureus [21] = assay: Bactericidal activity against methicillin-resistant Staphylococcus aureus NRS119 incubated fo 18 hrs followed by re-plating on tryptic soy agar plates at 37 degC for 18 hrs by broth microdilution assay; format: functional; settings: NRS119, 18 h
Staphylococcus aureus [22] = assay: Bactericidal activity against methicillin-resistant Staphylococcus aureus NRS123 USA400 incubated fo 18 hrs followed by re-plating on tryptic soy agar plates at 37 degC for 18 hrs by broth microdilution assay; format: functional; settings: NRS123 USA400, 18 h
Staphylococcus aureus [23] = assay: Bactericidal activity against methicillin-resistant Staphylococcus aureus NRS384 USA300 incubated fo 18 hrs followed by re-plating on tryptic soy agar plates at 37 degC for 18 hrs by broth microdilution assay; format: functional; settings: NRS384 USA300, 18 h
Staphylococcus aureus [24] = assay: Bactericidal activity against methicillin-resistant Staphylococcus aureus NRS385 incubated fo 18 hrs followed by re-plating on tryptic soy agar plates at 37 degC for 18 hrs by broth microdilution assay; format: functional; settings: NRS385, 18 h
Staphylococcus aureus [25] = assay: Bactericidal activity against methicillin-resistant Staphylococcus aureus NRS386 incubated fo 18 hrs followed by re-plating on tryptic soy agar plates at 37 degC for 18 hrs by broth microdilution assay; format: functional; settings: NRS386, 18 h
Staphylococcus aureus [26] = assay: Bactericidal activity against vancomycin-resistant Staphylococcus aureus VRS10 incubated fo 18 hrs followed by re-plating on tryptic soy agar plates at 37 degC for 18 hrs by broth microdilution assay; format: functional; settings: VRS10, 18 h
Staphylococcus aureus [27] = assay: Bactericidal activity against vancomycin-resistant Staphylococcus aureus VRS12 incubated fo 18 hrs followed by re-plating on tryptic soy agar plates at 37 degC for 18 hrs by broth microdilution assay; format: functional; settings: VRS12, 18 h
[28] = test system: Staphylococcus epidermidis; assay: Bactericidal activity against methicillin-resistant Staphylococcus epidermidis NRS101 incubated fo 18 hrs followed by re-plating on tryptic soy agar plates at 37 degC for 18 hrs by broth microdilution assay; format: functional; settings: NRS101, 18 h
Listeria monocytogenes [29] = assay: Bactericidal activity against Listeria monocytogenes ATCC 19111 incubated fo 18 hrs followed by re-plating on tryptic soy agar plates at 37 degC for 18 hrs by broth microdilution assay; format: functional; settings: ATCC 19111, 18 h
Streptococcus pneumoniae [30] = assay: Bactericidal activity against cephalosporin-resistant Streptococcus pneumoniae ATCC 51916 incubated fo 18 hrs followed by re-plating on tryptic soy agar plates at 37 degC for 18 hrs by broth microdilution assay; format: functional; settings: ATCC 51916, 18 h
Streptococcus pneumoniae [31] = assay: Bactericidal activity against methicillin-resistant Streptococcus pneumoniae ATCC 700677 incubated fo 18 hrs followed by re-plating on tryptic soy agar plates at 37 degC for 18 hrs by broth microdilution assay; format: functional; settings: ATCC 700677, 18 h
[32] = Safety index, ratio of cytotoxicity against human Caco2 cells at 32 ug/ml after 2 hrs by MTS assay to antibacterial activity against methicillin-resistant Staphylococcus aureus; format: toxicity, cell-based; settings: Caco-2 cells
Staphylococcus aureus [33] = assay: Inhibition of biofilm formation in methicillin-resistant Staphylococcus aureus NRS384 USA300 after 24 hrs by crystal violet staining-based spectrophotometric analysis
Staphylococcus aureus [34] = assay: Inhibition of biofilm formation in methicillin-resistant Staphylococcus aureus NRS384 USA300 at 1 time MIC after 24 hrs by crystal violet staining-based spectrophotometric analysis relative to control; parameters: scale not given: the % may be the effect or the level left
Staphylococcus aureus [35] = assay: Inhibition of biofilm formation in methicillin-resistant Staphylococcus aureus NRS384 USA300 at 2 times MIC after 24 hrs by crystal violet staining-based spectrophotometric analysis relative to control; parameters: scale not given: the % may be the effect or the level left
Enterococcus faecium [36] = assay: Bactericidal activity against vancomycin-resistant Enterococcus faecium ATCC 700221 incubated fo 18 hrs followed by re-plating on tryptic soy agar plates at 37 degC for 18 hrs by broth microdilution assay; settings: ATCC 700221, 18 h
Staphylococcus aureus [37] = assay: Antibacterial activity against methicillin-resistant Staphylococcus aureus NRS123 USA400 assessed as reduction in bacterial growth after 2 to 4 hrs by time kill assay; format: functional, organism-based; how it was run: as §2
[38] = Terminal phase volume of distribution at steady state in Sprague-Dawley rat at 5 uM, iv administered as bolus dose by LC-MS/MS analysis; format: ADME, organism-based; settings: in vivo, read-out: Vbeta
How it was run: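 Male naïve Sprague–Dawley rats (n = 3) given tail-vein IV bolus of a 5 µM solution; blood taken into EDTA-K2 over 12 h; plasma protein-precipitated with acetonitrile and measured by LC/MS/MS; parameters from two-compartmental analysis.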

Enterococcus faecalis [39] = assay: Bactericidal activity against vancomycin-resistant Enterococcus faecalis ATCC 51299 incubated fo 18 hrs followed by re-plating on tryptic soy agar plates at 37 degC for 18 hrs by broth microdilution assay; format: functional; settings: ATCC 51299, 18 h
Staphylococcus aureus [40] = assay: Antibacterial activity against methicillin-resistant Staphylococcus aureus NRS123 USA400 assessed as change in MIC after 14 serial passages by broth microdilution assay

With `Cc1nc(-c2ccc(C(C)(C)C)cc2)sc1-c1ccnc(NC(=N)c2cccnc2)n1` the MIC [1] was 64 µg/mL (≈ 149 µM), the MIC (Staphylococcus aureus [2]) was 0.78 µg/mL (≈ 1.82 µM) and the MIC (Enterococcus faecalis [3]) was 8 µg/mL (≈ 18.7 µM). For the same compound, the MIC (Staphylococcus aureus [4]) was 4 µg/mL (≈ 9.33 µM), the MIC (Staphylococcus aureus [5]) was 4 µg/mL (≈ 9.33 µM) and the MIC (Staphylococcus aureus [6]) was 4 µg/mL (≈ 9.33 µM). It also gave an MIC (Staphylococcus aureus [7]) of 4 µg/mL (≈ 9.33 µM), an MIC (Staphylococcus aureus [8]) of 4 µg/mL (≈ 9.33 µM) and an MIC (Staphylococcus aureus [9]) of 4 µg/mL (≈ 9.33 µM). The MIC (Staphylococcus aureus [10]) was 4 µg/mL (≈ 9.33 µM), the MIC (Staphylococcus aureus [11]) was 4 µg/mL (≈ 9.33 µM) and the MIC (Staphylococcus aureus [12]) was 4 µg/mL (≈ 9.33 µM). It also gave an MIC (Enterococcus faecium [13]) of 8 µg/mL (≈ 18.7 µM), an MIC (Listeria monocytogenes [14]) of 4 µg/mL (≈ 9.33 µM) and an MIC (Streptococcus pneumoniae [15]) of 4 µg/mL (≈ 9.33 µM). For the same compound, the MIC (Streptococcus pneumoniae [16]) was 4 µg/mL (≈ 9.33 µM), the Activity (Staphylococcus aureus [17]) was 2.3 log10CFU/ml and the Ratio (Listeria monocytogenes [18]) was over 3. For the same compound, the Activity (Caco-2) was “Non-Toxic”, the MBC (Staphylococcus aureus [19]) was 4 µg/mL (≈ 9.33 µM) and the MBC (Staphylococcus aureus [20]) was 4 µg/mL (≈ 9.33 µM). For the same compound, the MBC (Staphylococcus aureus [21]) was 4 µg/mL (≈ 9.33 µM), the MBC (Staphylococcus aureus [22]) was 4 µg/mL (≈ 9.33 µM) and the MBC (Staphylococcus aureus [23]) was 4 µg/mL (≈ 9.33 µM). The MBC (Staphylococcus aureus [24]) was 4 µg/mL (≈ 9.33 µM), the MBC (Staphylococcus aureus [25]) was 4 µg/mL (≈ 9.33 µM) and the MBC (Staphylococcus aureus [26]) was 4 µg/mL (≈ 9.33 µM). It also gave an MBC (Staphylococcus aureus [27]) of 4 µg/mL (≈ 9.33 µM), an MBC [28] of over 64 µg/mL and an MBC (Listeria monocytogenes [29]) of 64 µg/mL (≈ 149 µM). For the same compound, the MBC (Streptococcus pneumoniae [30]) was 8 µg/mL (≈ 18.7 µM), the MBC (Streptococcus pneumoniae [31]) was 8 µg/mL (≈ 18.7 µM) and the selectivity ratio at 2 h, 32 ug/ml [32] was 8 to 30. For the same compound, the inhibition (Staphylococcus aureus [33]) was “Dose-dependent effect”, the Activity (Staphylococcus aureus [34]) was 45.8% and the Activity (Staphylococcus aureus [35]) was 65.2%. It also gave an MBC (Enterococcus faecium [36]) of 16 µg/mL (≈ 37.3 µM).

With `Cc1nc(-c2ccc(C(C)(C)C)cc2)sc1-c1ccnc(NCCN)n1` the MIC (Staphylococcus aureus [2]) was 1.17 µg/mL (≈ 3.18 µM), the MIC (Enterococcus faecalis [3]) was 16 µg/mL (≈ 43.5 µM) and the MIC (Staphylococcus aureus [4]) was 4 µg/mL (≈ 10.9 µM). The MIC (Staphylococcus aureus [5]) was 4 µg/mL (≈ 10.9 µM), the MIC (Streptococcus pneumoniae [16]) was 2 µg/mL (≈ 5.44 µM) and the Activity (Staphylococcus aureus [37]) was “Active”. The Activity (Caco-2) was “Non-Toxic”, the Vd at 5 µM [38] was 16.4 L and the MBC (Enterococcus faecalis [39]) was 16 µg/mL (≈ 43.5 µM). The MBC (Streptococcus pneumoniae [30]) was 16 µg/mL (≈ 43.5 µM), the MBC (Streptococcus pneumoniae [31]) was 16 µg/mL (≈ 43.5 µM) and the selectivity ratio at 2 h, 32 ug/ml [32] was 8 to 30. For the same compound, the inhibition (Staphylococcus aureus [33]) was “Dose-dependent effect”, the Ratio (Staphylococcus aureus [40]) was 1 and the Activity (Staphylococcus aureus [34]) was 28%. For the same compound, the Activity (Staphylococcus aureus [35]) was 64% and the MBC (Enterococcus faecium [36]) was 8 µg/mL (≈ 21.8 µM).
